Published values of several laboratories.
Compare with care: the assays were run in different laboratories.
Target: Serine/threonine-protein kinase D2 (PRKD2, Homo sapiens, UniProt Q9BZL6)
Residues used in one study (Q9BZL6 1-878): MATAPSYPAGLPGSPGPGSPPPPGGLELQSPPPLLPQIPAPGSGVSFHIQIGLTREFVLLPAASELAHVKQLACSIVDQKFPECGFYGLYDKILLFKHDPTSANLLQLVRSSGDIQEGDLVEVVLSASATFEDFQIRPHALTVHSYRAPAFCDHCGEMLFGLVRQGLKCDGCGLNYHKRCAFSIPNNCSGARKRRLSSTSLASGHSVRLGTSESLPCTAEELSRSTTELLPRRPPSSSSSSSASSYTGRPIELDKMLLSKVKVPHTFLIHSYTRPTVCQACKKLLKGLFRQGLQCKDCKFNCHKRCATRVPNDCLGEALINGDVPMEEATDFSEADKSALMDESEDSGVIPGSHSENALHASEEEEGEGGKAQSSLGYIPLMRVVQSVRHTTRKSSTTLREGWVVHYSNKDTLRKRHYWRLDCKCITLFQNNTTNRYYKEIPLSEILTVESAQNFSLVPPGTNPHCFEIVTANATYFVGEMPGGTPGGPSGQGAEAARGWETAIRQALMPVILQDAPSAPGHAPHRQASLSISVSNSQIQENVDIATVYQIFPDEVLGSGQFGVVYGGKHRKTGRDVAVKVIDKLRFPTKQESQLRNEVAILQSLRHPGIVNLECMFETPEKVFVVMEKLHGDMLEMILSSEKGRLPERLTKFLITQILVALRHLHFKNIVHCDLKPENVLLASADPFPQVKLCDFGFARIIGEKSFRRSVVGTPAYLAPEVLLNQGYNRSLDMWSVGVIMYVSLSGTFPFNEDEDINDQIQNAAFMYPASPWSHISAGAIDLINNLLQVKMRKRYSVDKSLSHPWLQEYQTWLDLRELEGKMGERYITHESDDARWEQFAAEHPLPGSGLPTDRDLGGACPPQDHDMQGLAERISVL

SMILES	assay	setting	quantity	result
Cn1c2c(c3ccc(Cl)c(Cl)c31)C(C#N)C1(CCNCC1)NC2=O (racemic)	thermal stability, DSF	10 µM	ΔTm	0.9 °C
Cn1nc(C(F)(F)F)cc1-c1cnc(N2CCc3cc(S(=O)(=O)Nc4c(F)cc(Cl)cc4F)cc(N4CCCC4=O)c32)nc1	cell-free assay, competition with immobilised ligand	1 µM	remaining binding	95%
COc1cc2c(N3CCN(C(=O)Nc4ccc(OC(C)C)cc4)CC3)ncnc2cc1OCCCN1CCCCC1	cell-free assay	0.5 µM	remaining signal	96.4%
Nc1ncnc2occ(-c3ccc(NC(=O)Nc4cc(C(F)(F)F)ccc4F)cc3)c12	cell-free assay, inhibitor	20 µM	remaining signal	43%
CC(C)(C)c1nc(-c2cccc(NS(=O)(=O)c3c(F)cccc3F)c2F)c(-c2ccnc(N)n2)s1	enzyme activity, inhibitor, radiometric	1 µM	remaining activity	30%
COc1cccc(CNC(=O)c2nc3scc(COCc4ccc(C(=O)O)cc4)c3c(=O)[nH]2)c1	cell-free assay, competition with immobilised ligand	1 µM	remaining binding	100%
CC/C(=N\NC(=O)NCc1cccc(O)c1)c1ccc(O)c(C)c1O	enzyme activity, inhibitor	0.1 µM	inhibition	-11.5%
Nc1cnc(N2CCc3cc(S(=O)(=O)Nc4c(F)cc(Cl)cc4F)cc(N4CCCC4=O)c32)nc1	cell-free assay, competition with immobilised ligand	1 µM	remaining binding	100%
CCN(CC)CCNC(=O)c1c(C)[nH]c(/C=C2\C(=O)Nc3ccc(F)cc32)c1C	enzyme activity, inhibitor	10 µM	inhibition	88%
Cn1cnc(Br)c1C1=CN(c2ncnc3[nH]cnc23)CCS1	enzyme activity, inhibitor, radiometric	50 nM	inhibition	19.1%
Cn1c2c(c3ccc(Cl)c(Cl)c31)C(C#N)C1(CCCCC1)NC2=O (racemic)	thermal stability, DSF	10 µM	ΔTm	0.1 °C
CCOc1cc(-c2nncn2C)ccc1Nc1ncc2cc(C)nc(NCC(C)(C)C)c2n1	enzyme activity, inhibitor, FRET	1 µM	inhibition	< 15%
c1ccc(CNc2nc(N3CCOc4ccccc43)nc3c2CCCC3)cc1	target engagement in cells, inhibitor, chemoproteomics	20 mM	inhibition	-7.2%
Cc1ccc(Nc2nccc(N(C)c3ccc4c(C)n(C)nc4c3)n2)cc1S(N)(=O)=O	enzyme activity, inhibitor	10 µM	inhibition	15%
Cn1c2c(c3ccc(Cl)c(Cl)c31)C(C#N)C1(CCOCC1)NC2=O (stereo not drawn)	thermal stability, DSF	10 µM	ΔTm	-0.1 °C
COc1ccc(COc2ccc(Cc3cnc(N)nc3N)cc2OC)cc1	cell-free assay	0.5 µM	remaining signal	99.4%
COc1cccc2c(NCc3ccccc3)nc(-n3c(N)nc4ccccc43)nc12	target engagement in cells, inhibitor, chemoproteomics	20 mM	inhibition	-4.3%

SMILES	assay	setting	quantity	result
Cc1ccc(C(=O)NCc2ccsc2)cc1C#Cc1cn(C(C)C)c2ncnc(N)c12	enzyme activity, inhibitor	1 µM	activity vs control	71%
Cn1cncc1C1=CN(c2ncnc3[nH]cnc23)CCS1	enzyme activity, inhibitor, radiometric	2 µM	inhibition	93.1%
CCN(CC)c1ccc(C2=NNC(=O)CC2C)cc1[N+](=O)[O-] (stereo not drawn)	enzyme activity, inhibitor	10 µM	remaining activity	106%
CCS(=O)(=O)c1cc2cc(C[C@@](O)(CC(C)(C)c3ccc(F)cc3C(N)=O)C(F)(F)F)[nH]c2cn1	cell-free assay, competition with immobilised ligand	1 µM	remaining binding	89%
COc1cc2ncnc(Nc3ccc(Oc4ccccc4)c(C)c3C)c2cc1OC	enzyme activity, inhibitor	1 µM	inhibition	2%
Cn1c2c(c3ccc(Cl)c(Cl)c31)C(C#N)C1(CCCC1)NC2=O (stereo not drawn)	thermal stability, DSF	10 µM	ΔTm	-0.1 °C
CCCOc1ccc(OC)c(F)c1C(=O)c1ccc(C(=O)N[C@@H]2CNC[C@H]2NC(=O)c2ccc3[nH]ncc3c2)cc1	enzyme activity, inhibitor	10 µM	remaining activity	48%
Cn1c2c(c3ccc(Cl)c(Cl)c31)C(C#N)C(C)(C)NC2=O (stereo not drawn)	thermal stability, DSF	10 µM	ΔTm	0.2 °C
COc1cc(-c2cn(C3CCc4ccccc4N(CC(F)(F)F)C3=O)nn2)ccc1-n1ccc(C)n1 (stereo not drawn)	cell-free assay, competition with immobilised ligand	1 µM	remaining binding	86%
CNC(=O)c1cc(Oc2ccc(NC(=O)Nc3ccc(Cl)c(C(F)(F)F)c3)cc2)ccn1	enzyme activity, inhibitor	10 µM	inhibition	15%
CNC(=O)Nc1ccc2c(c1)[C@@]1(CC2)OC(=O)N(CC(=O)N(Cc2ccc(F)cc2)[C@@H](C)C(F)(F)F)C1=O	cell-free assay, competition with immobilised ligand	1 µM	remaining binding	100%
Cc1sc(C(=O)NC2COC2)cc1-n1cc(NC(=O)Nc2c(F)cccc2Cl)cn1	enzyme activity, inhibitor	10 µM	remaining activity	95.7%
C[C@@]1(Cc2ccc(C#N)cc2)C(=O)N(c2cc(Cl)cc(Cl)c2)c2ncc(C(=O)NC3(c4nc(C5CCC5)no4)CC3)n21	cell-free assay, competition with immobilised ligand	1 µM	remaining binding	100%
O=C1NC(=O)c2cc(Nc3ccc(F)cc3)c(Nc3ccc(F)cc3)cc21	cell-free assay	0.5 µM	remaining signal	86.8%
Cc1cnc(NC2CCOCC2)nc1-n1cnc(C(=O)NC(CN)c2cc(F)cc(Cl)c2)c1 (stereo not drawn)	enzyme activity, inhibitor, radiometric	1 µM	remaining activity	5%
Cc1cc(C)c(-n2ccn3nc(-c4cccnc4)cc23)cc1NC(=O)c1cc(C#N)cc(S(F)(F)(F)(F)F)c1	cell-free assay, competition with immobilised ligand	0.1 µM	remaining binding	100%
